The values below come from ChEMBL document CHEMBL1268856, “The tomato saponin, esculeoside A” (J Nat Prod, 2010).

Activity calls are given as the source filed them. The calls are words filed in the database; no cut-off is given here.

The test system of series [1] is MDM. Description: Antihyperlipidemic activity in human MDM cell assessed as inhibition of acetule-LDL-induced cholesterol ester accumulation after 24 hrs. The series is classed as functional, cell-based. In a few lines: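 Human monocyte-derived macrophages were incubated 24 h with 50 µg/mL acetyl-LDL plus 0.1 mM [3H]oleate conjugated to BSA, with or without compound. [3H]cholesteryl ester was separated by TLC and counted by radioscanner. Three independent experiments; means ± SD.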

Series [2] deals with MDM. In words: Antihyperlipidemic activity in human MDM cell assessed as inhibition of acetule-LDL-induced cholesterol ester accumulation after 5 hrs. The series is classed as functional, cell-based.
The target of series [3] is T1, Sterol O-acyltransferase 1 (Homo sapiens) (UniProt P35610).
T1 sequence (whole entry): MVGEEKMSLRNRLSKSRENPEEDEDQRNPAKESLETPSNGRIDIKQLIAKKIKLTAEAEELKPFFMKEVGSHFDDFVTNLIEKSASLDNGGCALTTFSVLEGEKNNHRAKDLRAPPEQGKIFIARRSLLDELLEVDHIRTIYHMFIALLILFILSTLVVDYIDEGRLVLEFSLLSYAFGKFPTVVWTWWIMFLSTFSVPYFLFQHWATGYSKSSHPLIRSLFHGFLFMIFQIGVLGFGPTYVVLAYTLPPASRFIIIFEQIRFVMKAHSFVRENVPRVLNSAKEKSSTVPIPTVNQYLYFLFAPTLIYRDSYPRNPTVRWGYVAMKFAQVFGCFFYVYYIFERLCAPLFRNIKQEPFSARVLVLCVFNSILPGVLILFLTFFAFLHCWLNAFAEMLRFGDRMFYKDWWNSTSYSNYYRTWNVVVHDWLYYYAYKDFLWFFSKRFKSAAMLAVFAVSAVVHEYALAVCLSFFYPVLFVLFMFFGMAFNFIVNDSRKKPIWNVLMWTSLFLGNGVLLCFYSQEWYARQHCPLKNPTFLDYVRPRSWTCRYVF
In words: Inhibition of human ACAT1 expressed in CHO cells assessed as inhibition of [3H]oleate-induced cholesterol ester accumulation. The series is classed as cell-based. A digest of the protocol: (§1)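 CHO cells overexpressing human ACAT-1 or ACAT-2 were incubated 24 h in medium with 10% fetal calf serum, 0.1 mM [3H]oleate-BSA and the indicated compound concentrations. [3H]cholesteryl ester was separated by TLC and radioactivity measured. Repeated three times.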

Series [4] concerns the target T2, Sterol O-acyltransferase 2 (Homo sapiens) (UniProt O75908).
T2 sequence (whole entry): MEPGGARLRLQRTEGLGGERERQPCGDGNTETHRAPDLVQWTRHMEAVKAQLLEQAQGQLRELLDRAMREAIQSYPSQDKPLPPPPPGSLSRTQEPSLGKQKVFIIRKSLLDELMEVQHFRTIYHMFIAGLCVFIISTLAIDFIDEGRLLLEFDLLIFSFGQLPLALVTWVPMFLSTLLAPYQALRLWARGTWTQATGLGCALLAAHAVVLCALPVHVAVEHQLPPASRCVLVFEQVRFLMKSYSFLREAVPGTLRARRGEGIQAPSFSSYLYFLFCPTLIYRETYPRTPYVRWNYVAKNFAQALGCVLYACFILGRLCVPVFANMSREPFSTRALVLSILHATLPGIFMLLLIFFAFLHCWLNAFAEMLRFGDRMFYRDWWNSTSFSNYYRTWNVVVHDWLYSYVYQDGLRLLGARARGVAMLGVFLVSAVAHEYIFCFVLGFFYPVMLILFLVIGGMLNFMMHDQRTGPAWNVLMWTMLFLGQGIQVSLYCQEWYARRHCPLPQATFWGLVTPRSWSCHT
Description: Inhibition of human ACAT2 expressed in CHO cells assessed as inhibition of [3H]oleate-induced cholesterol ester accumulation. The format is cell-based. A digest of the protocol:
as §1

Series [5] can be described thus: Cytotoxicity against human MDM cells at 100 uM. The series is classed as cell-based.
Series [6] has as its system Mus musculus. In words: Antihyperlipidemic in apoE deficient mouse assessed as reduction in LDL cholesterol level at 100 mg/kg qd after 90 hrs. The series is classed as functional. Also noted: scale not given: the % may be the effect or the level left. Particulars: in the assay text read “after 90 days” for “after 90 hrs”. A digest of the protocol:
(§2)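 ApoE-deficient mice were fed diets with or without compound (100 mg/kg/day) for 90 days, n = 10 per group. Plasma total cholesterol, LDL cholesterol and triglyceride were then measured. Data are means ± SD.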

For series [7], the system named is Mus musculus. In words: Antihyperlipidemic in apoE deficient mouse assessed as reduction in total cholesterol level at 100 mg/kg qd after 90 hrs. The format is functional. Further details: scale not given: the % may be the effect or the level left. As to conditions: in the assay text read “after 90 days” for “after 90 hrs”. In a few lines: as §2
Series [8] concerns Mus musculus. Description: Antiatherogenesis in apoE deficient mouse assessed as reduction in aortic lesions at 100 mg/kg qd. The format is functional, Aorta. Also noted: scale not given: the % may be the effect or the level left. A digest of the protocol:
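ApoE-deficient mice given diet with or without compound at 100 mg/kg/day for 90 days, n = 10 per group. Aortic sinus cross sections stained with oil red O and viewed at ×200. Cross-sectional lesion area was quantified and compared with untreated controls.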

Series [9] deals with Mus musculus. Description: Antihyperlipidemic in apoE deficient mouse assessed as reduction in triglyceride level at 100 mg/kg qd after 90 hrs. The series is classed as functional. As to conditions: in the assay text read “after 90 days” for “after 90 hrs”. Also noted: scale not given: the % may be the effect or the level left. In a few lines:
as §2

As for `C[C@@H]1[C@H]2[C@H](C[C@H]3[C@@H]4CC[C@H]5C[C@@H](O)CC[C@]5(C)[C@H]4CC[C@]23C)O[C@@]12NC[C@@H](CO)C[C@@H]2O`, the result with MDM [1] was Active. Moreover, the Activity entry (with MDM [2]; in [3]; in series [4]) was “Dose-dependent effect” in each case.

For `CC(=O)O[C@H]1C[C@H](CO[C@@H]2O[C@H](CO)[C@@H](O)[C@H](O)[C@H]2O)CN[C@@]12O[C@H]1C[C@H]3[C@@H]4CC[C@H]5C[C@@H](O[C@@H]6O[C@H](CO)[C@H](O[C@@H]7O[C@H](CO)[C@@H](O)[C@H](O[C@@H]8OC[C@@H](O)[C@H](O)[C@H]8O)[C@H]7O[C@H]7O[C@H](CO)[C@@H](O)[C@H](O)[C@H]7O)[C@H](O)[C@H]6O)CC[C@]5(C)[C@H]4CC[C@]3(C)[C@H]1[C@H]2C` [ESCULEOSIDE A], the result in the series on MDM [1] was Active. For the same compound, the Activity entry is “Non-toxic” in series [5]; 25% with Mus musculus [6]; 25% in the series on Mus musculus [7]; 52% in the series on Mus musculus [8]; 45% in the series on Mus musculus [9].
